Measurements of several laboratories.
Target: Serine/threonine-protein kinase Chk2 (CHEK2, Homo sapiens, UniProt O96017)

Structure (SMILES)	assay	conditions	measurement	value
Nc1ncc(-c2nc(N3CCOCC3)nc(N3CCOCC3)n2)c(C(F)F)n1	binding, competition with immobilised ligand	10 µM	remaining binding	75%
COc1ncccc1-c1cnn2ccc(N3CCN(C(=O)OC(C)C)CC3)nc12	binding, competition with immobilised ligand	1 µM	remaining binding	77%
N#CC1(c2ccccn2)CCN(Cc2cc(C(=O)O)c(=O)n3ccccc23)CC1	cell-free assay, competition with immobilised ligand	1 µM	remaining binding	87%
Cc1nn(C)cc1-c1nc2c(N3CCN(Cc4ccc(Cl)cc4)CC3)c(Cl)cnc2[nH]1	binding, competition with immobilised ligand	1 µM	remaining binding	100%
CC(C)(C)c1cc(C=C(C#N)C#N)cc(Br)c1O	enzyme activity, inhibitor	0.5 µM	remaining activity	104%
COc1cc(Nc2ncc(F)c(Nc3ccc4c(n3)NC(=O)C(C)(C)O4)n2)cc(OC)c1OC	binding, competition with immobilised ligand	10 µM	inhibition	45%
Cn1cc(-c2cc(F)cc(N3CCn4c(cc5c4CCCC5)C3=O)c2CO)cc(Nc2ccc(N3CCN(C4COC4)CC3)cn2)c1=O	enzyme activity, inhibitor	0.1 µM	inhibition	11%
O=c1[nH]c2ccccc2n1C1CCN(Cc2ccc(-c3[nH]c4cc5ncnc5cc4nc3-c3ccccc3)cc2)CC1	cell-free assay	0.5 µM	remaining signal	100%
Cn1cncc1[C@@](O)(COc1ccc(C#N)cc1-c1ccc(OC(F)(F)F)cc1)c1ccc(C#N)cc1	cell-free assay, competition with immobilised ligand	1 µM	remaining binding	96%
Cn1cc(-c2cccc(N3CCc4c(sc5c4CC(C)(C)C5)C3=O)c2CO)cc(Nc2ccncn2)c1=O	enzyme activity, inhibitor	1 µM	inhibition	1%
